From ChEMBL document CHEMBL4382218, “Design, synthesis and antifungal evaluation of borrelidin derivatives” (Bioorg Med Chem, 2018)
Converted amounts (≈) assume the structure as drawn. The source made the active and inactive calls. The rule behind the calls is not given here.

What was measured:
HEK-293T = test: Cytotoxicity against HEK293T cells assessed as growth inhibition after 48 hrs by MTT assay; assay type: cell-based; conditions: Homo sapiens
Summary of the method: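 293T cells are grown in DMEM with 10% FBS, L-glutamine and penicillin/streptomycin at 37 °C in 5% CO₂. Cells are seeded at 7 × 10³ per well and exposed to six concentrations (0.33-100.0 μM) for 48 h. MTT is then added for 4 h, formazan is dissolved in DMSO and read at 570 nm. IC50 comes from non-linear regression, n = 3 independent experiments.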

Aspergillus fumigatus [1] = test: Antifungal activity against Aspergillus fumigatus CCTCC AF 93048 after 48 hrs by micro broth dilution method; assay type: functional; conditions: CCTCC AF 93048, 48 h
Summary of the method: (§1)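 Broth microdilution in RPMI-1640 (NaHCO3, MOPS, pH 7.0). Compounds are dissolved in DMSO and serially diluted 2-fold to eight concentrations, with stocks of […]. Fungal inocula are 2 × 10³ cfu/mL. Plates are incubated 48 h at 28 °C. The MIC is the lowest concentration with no turbidity, and the highest concentration tested is 100 μg/mL.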

Candida albicans [2] = test: Antifungal activity against Candida albicans ATCC MYA-2876 at 100 ug/ml after 48 hrs by micro broth dilution method; assay type: functional, organism-based; summary of the method: as §1
[3] = Selectivity index, ratio of IC50 for HEK293T cells to MIC for Candida albicans ATCC MYA-2876; assay type: toxicity; conditions: human, read-out: Selectivity Index
Candida parapsilosis [4] = test: Antifungal activity against Candida parapsilosis ATCC 22019 at 100 ug/ml after 48 hrs by micro broth dilution method; assay type: functional, organism-based; summary of the method: as §1
[5] = Selectivity index, ratio of IC50 for HEK293T cells to MIC for Aspergillus fumigatus CCTCC AF 93048; assay type: toxicity; conditions: human, read-out: Selectivity Index
[6] = Selectivity index, ratio of IC50 for HEK293T cells to MIC for Candida parapsilosis ATCC 22019; assay type: toxicity; conditions: human, read-out: Selectivity Index
Candida parapsilosis [7] = test: Antifungal activity against Candida parapsilosis ATCC 22019 after 48 hrs by micro broth dilution method; assay type: functional; conditions: Lodderomyces parapsilosis, ATCC 22019, 48 h; summary of the method: as §1
Aspergillus fumigatus [8] = test: Antifungal activity against Aspergillus fumigatus CCTCC AF 93048 at 100 ug/ml after 48 hrs by micro broth dilution method; assay type: functional, organism-based; summary of the method: as §1
Candida albicans [9] = test: Antifungal activity against Candida albicans ATCC MYA-2876 after 48 hrs by micro broth dilution method; assay type: functional; conditions: ATCC MYA-2876, 48 h; summary of the method: as §1

Row | Structure (SMILES) | MIC (Aspergillus fumigatus [1]) [µg/mL] | MIC (Candida parapsilosis [7]) [µg/mL] | MIC (Candida albicans [9]) [µg/mL] | IC50 (HEK-293T) [µg/mL] | Activity (Candida albicans [2]) | selectivity ratio [3] | Activity (Candida parapsilosis [4]) | selectivity ratio [5] | selectivity ratio [6] | Activity (Aspergillus fumigatus [8])
1 | C[C@@H]1C[C@H](C)C[C@H](C)[C@@H](O)CC(=O)O[C@H]([C@@H]2CCC[C@H]2C(=O)O)C/C=C/C=C(/C#N)[C@H](O)[C@@H](C)C1 [BORRELIDIN] | – | 50 (≈ 102 µM) | – | 14 (≈ 28.5 µM) | inactive | < 0.14 | – | < 0.14 | 0.28 | inactive
2 | C[C@@H]1C[C@H](C)C[C@H](C)[C@@H](O)CC(=O)O[C@H]([C@@H]2CCC[C@H]2C(=O)OCCN(C)C)C/C=C/C=C(/C#N)[C@H](O)[C@@H](C)C1 | – | 100 (≈ 178 µM) | 100 (≈ 178 µM) | 39.2 (≈ 70 µM) | – | 0.39 | – | < 0.39 | 0.39 | inactive
3 | C[C@@H]1C[C@H](C)C[C@H](C)[C@@H](O)CC(=O)O[C@H]([C@@H]2CCC[C@H]2C(=O)OCCN2CCOCC2)C/C=C/C=C(/C#N)[C@H](O)[C@@H](C)C1 | – | 100 (≈ 166 µM) | 100 (≈ 166 µM) | 28 (≈ 46.5 µM) | – | 0.28 | – | < 0.28 | 0.28 | inactive
4 | C[C@@H]1[C@H](O)[C@@H](C)/C=C/C=C/C=C/C=C/C=C/C=C/C=C/[C@H](O[C@@H]2O[C@H](C)[C@@H](O)[C@H](N)[C@@H]2O)C[C@@H]2O[C@](O)(C[C@@H](O)C[C@@H](O)[C@H](O)CC[C@@H](O)C[C@@H](O)CC(=O)O[C@H]1C)C[C@H](O)[C@H]2C(=O)O [AMPHOTERICIN B] | 2 (≈ 2.16 µM) | 1 (≈ 1.08 µM) | 2 (≈ 2.16 µM) | – | – | – | – | – | – | –
5 | C[C@@H]1C[C@H](C)C[C@H](C)[C@@H](O)CC(=O)O[C@H]([C@@H]2CCC[C@H]2C(=O)OCCN2CCCCC2)C/C=C/C=C(/C#N)[C@H](O)[C@@H](C)C1 | 50 (≈ 83.2 µM) | 100 (≈ 166 µM) | 100 (≈ 166 µM) | 27.6 (≈ 46 µM) | – | 0.28 | – | 0.55 | 0.28 | –
6 | C[C@@H]1C[C@H](C)C[C@H](C)[C@@H](O)CC(=O)O[C@H]([C@@H]2CCC[C@H]2C(=O)O)C/C=C/C=C(/C(N)=O)[C@H](O)[C@@H](C)C1 | > 100 | > 100 | > 100 | – | inactive | – | inactive | – | – | inactive
7 | C[C@@H]1C[C@H](C)C[C@H](C)[C@@H](O)CC(=O)O[C@H]([C@@H]2CCC[C@H]2C(=O)OCCn2ccnc2)C/C=C/C=C(/C#N)[C@H](O)[C@@H](C)C1 | 25 (≈ 42.8 µM) | – | – | 18.1 (≈ 31 µM) | – | < 0.18 | – | 0.72 | < 0.18 | –
8 | C[C@@H]1C[C@H](C)C[C@H](C)[C@@H](O)CC(=O)O[C@H]([C@@H]2CCC[C@H]2C(=O)OCCN2CCCC2)C/C=C/C=C(/C#N)[C@H](O)[C@@H](C)C1 | 50 (≈ 85.2 µM) | 12.5 (≈ 21.3 µM) | 50 (≈ 85.2 µM) | 35.2 (≈ 60 µM) | – | 0.71 | – | 0.71 | 2.81 | –
9 | COc1ccc2[nH]cc(CCNC(=O)[C@@H]3CCC[C@H]3[C@@H]3C/C=C/C=C(/C#N)[C@H](O)[C@@H](C)C[C@H](C)C[C@H](C)C[C@H](C)[C@@H](O)CC(=O)O3)c2c1 | – | – | – | – | inactive | – | inactive | – | – | inactive
10 | C[C@@H]1C[C@H](C)C[C@H](C)[C@@H](O)CC(=O)O[C@H]([C@@H]2CCC[C@H]2C(=O)OCCc2ccccc2)C/C=C/C=C(/C#N)[C@H](O)[C@@H](C)C1 | – | – | – | – | inactive | – | inactive | – | – | inactive

Continued, in another order:

Row | MIC (Aspergillus fumigatus [1]) [µg/mL] | MIC (Candida parapsilosis [7]) [µg/mL] | MIC (Candida albicans [9]) [µg/mL] | Structure (SMILES) | IC50 (HEK-293T) [µg/mL] | Activity (Candida albicans [2]) | selectivity ratio [3] | Activity (Candida parapsilosis [4]) | selectivity ratio [5] | selectivity ratio [6] | Activity (Aspergillus fumigatus [8])
11 | 12.5 (≈ 17.8 µM) | – | – | C[C@@H]1C[C@H](C)C[C@H](C)[C@@H](O)CC(=O)O[C@H]([C@@H]2CCC[C@H]2C(=O)OCCN2CCN(CCC3OCCO3)CC2)C/C=C/C=C(/C#N)[C@H](O)[C@@H](C)C1 | > 70.1 | inactive | < 0.7 | inactive | > 5.61 | < 0.7 | –
12 | 50 (≈ 76.2 µM) | – | – | C[C@@H]1C[C@H](C)C[C@H](C)[C@@H](O)CC(=O)O[C@H]([C@@H]2CCC[C@H]2C(=O)OCCN2CCN(CC3CC3)CC2)C/C=C/C=C(/C#N)[C@H](O)[C@@H](C)C1 | 17 (≈ 26 µM) | inactive | < 0.17 | inactive | 0.34 | < 0.17 | –
13 | 12.5 (≈ 19.5 µM) | – | – | C=CCN1CCN(CCOC(=O)[C@@H]2CCC[C@H]2[C@@H]2C/C=C/C=C(/C#N)[C@H](O)[C@@H](C)C[C@H](C)C[C@H](C)C[C@H](C)[C@@H](O)CC(=O)O2)CC1 | 22 (≈ 34.3 µM) | inactive | < 0.22 | inactive | 1.76 | < 0.22 | –
14 | 25 (≈ 35.8 µM) | – | – | C[C@@H]1C[C@H](C)C[C@H](C)[C@@H](O)CC(=O)O[C@H]([C@@H]2CCC[C@H]2C(=O)OCCN2CCN(CC3CCCCC3)CC2)C/C=C/C=C(/C#N)[C@H](O)[C@@H](C)C1 | 23 (≈ 33 µM) | inactive | < 0.23 | inactive | 0.92 | < 0.23 | –
15 | 50 (≈ 81.2 µM) | 25 (≈ 40.6 µM) | 100 (≈ 162 µM) | C[C@@H]1C[C@H](C)C[C@H](C)[C@@H](O)CC(=O)O[C@H]([C@@H]2CCC[C@H]2C(=O)OCCN2CCN(C)CC2)C/C=C/C=C(/C#N)[C@H](O)[C@@H](C)C1 | 58.5 (≈ 94.9 µM) | – | 0.58 | – | 1.17 | 2.34 | –
